Measured values taken from ChEMBL document CHEMBL1157144, “Novel 16-membered macrolides modified at C-12 and C-13 positions of midecamycin A1 and miokamycin. Part 1: Synthesis and evaluation of 12,13-carbamate and 12-arylalkylamino-13-hydroxy analogues” (2008).
Converted amounts (≈) assume the structure as drawn.

Legend:
Assay type in all cases: functional
Streptococcus pyogenes [1] = assay: Antibacterial activity against standard Streptococcus pyogenes after 20 hrs by agar dilution method
Procedure, shortened: (§1)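 MIC by agar dilution. Strains grown on blood agar plates for seed culture. About 5 µl of a suspension of roughly 10^6 CFU/ml spotted onto Sensitivity disk agar with 5% horse blood. Plates incubated at 37 °C for 20 h, then MIC read.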

Staphylococcus aureus [2] = assay: Antibacterial activity against ermC-inducible resistant Staphylococcus aureus after 20 hrs by agar dilution method
Procedure, shortened: (§2)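 Agar dilution MIC. The inoculum came from a seed culture in Sensitivity test broth. A 5 µl portion of a cell suspension of about 10^6 CFU/ml was inoculated onto Sensitivity disk agar supplemented with 5% horse blood. Plates were incubated at 37 °C for 20 h, then MIC was read.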

Streptococcus pneumoniae [3] = assay: Antibacterial activity against ermB-constitutive resistant Streptococcus pneumoniae after 20 hrs by agar dilution method
Procedure, shortened: (§3)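 Agar dilution MIC. Streptococcal strains were pre-cultured on blood agar plates. A 5 µl portion of a cell suspension of about 10^6 CFU/ml was inoculated onto Sensitivity disk agar supplemented with 5% horse blood. Plates were incubated at 37 °C for 20 h, then MIC was read.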

Staphylococcus aureus [4] = assay: Antibacterial activity against ermB-inducible resistant Staphylococcus aureus after 20 hrs by agar dilution method; procedure, shortened: as §2
Staphylococcus aureus [5] = assay: Antibacterial activity against susceptible Staphylococcus aureus after 20 hrs by agar dilution method; procedure, shortened: as §2
Streptococcus pyogenes [6] = assay: Antibacterial activity against ermB-constitutive resistant Streptococcus pyogenes after 20 hrs by agar dilution method; procedure, shortened: as §3
Haemophilus influenzae [7] = assay: Antibacterial activity against standard Haemophilus influenzae after 20 hrs by agar dilution method; procedure, shortened: as §1
Moraxella catarrhalis = assay: Antibacterial activity against standard Moraxella catarrhalis after 20 hrs by agar dilution method; procedure, shortened: as §1
Streptococcus pneumoniae [8] = assay: Antibacterial activity against susceptible Streptococcus pneumoniae after 20 hrs by agar dilution method; procedure, shortened: as §1
Staphylococcus aureus [9] = assay: Antibacterial activity against standard Staphylococcus aureus after 20 hrs by agar dilution method; procedure, shortened: as §2
Streptococcus pneumoniae [10] = assay: Antibacterial activity against mefE efflux-resistant Streptococcus pneumoniae after 20 hrs by agar dilution method; procedure, shortened: as §3
Streptococcus pneumoniae [11] = assay: Antibacterial activity against ermB-inducible resistant Streptococcus pneumoniae after 20 hrs by agar dilution method; procedure, shortened: as §3
Streptococcus pyogenes [12] = assay: Antibacterial activity against mefE efflux-resistant Streptococcus pyogenes after 20 hrs by agar dilution method; procedure, shortened: as §3
Haemophilus influenzae [13] = assay: Antibacterial activity against susceptible Haemophilus influenzae after 20 hrs by agar dilution method; procedure, shortened: as §1
Staphylococcus aureus [14] = assay: Antibacterial activity against ermA-constitutive resistant Staphylococcus aureus after 20 hrs by agar dilution method; procedure, shortened: as §2

Row | Structure (SMILES) | MIC (Streptococcus pyogenes [1]) [µg/mL] | MIC (Staphylococcus aureus [2]) [µg/mL] | MIC (Streptococcus pneumoniae [3]) [µg/mL] | MIC (Staphylococcus aureus [4]) [µg/mL] | MIC (Staphylococcus aureus [5]) [µg/mL] | MIC (Streptococcus pyogenes [6]) [µg/mL] | MIC (Haemophilus influenzae [7]) [µg/mL] | MIC (Moraxella catarrhalis) [µg/mL] | MIC (Streptococcus pneumoniae [8]) [µg/mL] | MIC (Staphylococcus aureus [9]) [µg/mL] | MIC (Streptococcus pneumoniae [10]) [µg/mL] | MIC (Streptococcus pneumoniae [11]) [µg/mL] | MIC (Streptococcus pyogenes [12]) [µg/mL] | MIC (Haemophilus influenzae [13]) [µg/mL] | MIC (Staphylococcus aureus [14]) [µg/mL]
1 | CCC(=O)O[C@@H]1CC(=O)O[C@H](C)C[C@H](O)[C@H](N(C)CCCc2ccccc2)/C=C/[C@H](OC(C)=O)[C@H](C)C[C@H](CC=O)[C@H](O[C@@H]2O[C@H](C)[C@@H](O[C@H]3C[C@@](C)(OC(C)=O)[C@@H](OC(=O)CC)[C@H](C)O3)[C@H](N(C)C)[C@H]2O)[C@H]1OC | 0.05 (≈ 0.047 µM) | 0.39 (≈ 0.367 µM) | > 100 | 0.2 (≈ 0.188 µM) | 0.39 (≈ 0.367 µM) | 50 (≈ 47 µM) | 3.13 (≈ 2.94 µM) | 0.39 (≈ 0.367 µM) | 0.05 (≈ 0.047 µM) | 0.39 (≈ 0.367 µM) | 0.1 (≈ 0.094 µM) | 1.56 (≈ 1.47 µM) | 0.1 (≈ 0.094 µM) | 25 (≈ 23.5 µM) | > 100
2 | CCC(=O)O[C@@H]1CC(=O)O[C@H](C)C[C@H](O)[C@H](N(C)CCCc2cccc3ccccc23)/C=C/[C@H](OC(C)=O)[C@H](C)C[C@H](CC=O)[C@H](O[C@@H]2O[C@H](C)[C@@H](O[C@H]3C[C@@](C)(O)[C@@H](OC(=O)CC)[C@H](C)O3)[C@H](N(C)C)[C@H]2O)[C@H]1OC | 0.1 (≈ 0.0933 µM) | 0.78 (≈ 0.728 µM) | 50 (≈ 46.7 µM) | 3.13 (≈ 2.92 µM) | 0.39 (≈ 0.364 µM) | 50 (≈ 46.7 µM) | 6.25 (≈ 5.83 µM) | 0.78 (≈ 0.728 µM) | 0.1 (≈ 0.0933 µM) | 0.39 (≈ 0.364 µM) | 0.1 (≈ 0.0933 µM) | 6.25 (≈ 5.83 µM) | 0.2 (≈ 0.187 µM) | 25 (≈ 23.3 µM) | > 100
3 | CCC(=O)O[C@@H]1CC(=O)O[C@H](C)C[C@H](O)[C@H](N(C)CCCc2cnc3ccccc3c2)/C=C/[C@H](OC(C)=O)[C@H](C)C[C@H](CC=O)[C@H](O[C@@H]2O[C@H](C)[C@@H](O[C@H]3C[C@@](C)(O)[C@@H](OC(=O)CC)[C@H](C)O3)[C@H](N(C)C)[C@H]2O)[C@H]1OC | 0.1 (≈ 0.0933 µM) | 0.39 (≈ 0.364 µM) | > 100 | 0.2 (≈ 0.187 µM) | 0.39 (≈ 0.364 µM) | > 100 | 3.13 (≈ 2.92 µM) | 0.78 (≈ 0.727 µM) | 0.05 (≈ 0.0466 µM) | 0.39 (≈ 0.364 µM) | 0.1 (≈ 0.0933 µM) | 12.5 (≈ 11.7 µM) | 0.2 (≈ 0.187 µM) | 25 (≈ 23.3 µM) | > 100
4 | CCC(=O)O[C@@H]1CC(=O)O[C@H](C)C[C@H](O)[C@H](N(C)CCCCCCCc2ccccc2)/C=C/[C@H](OC(C)=O)[C@H](C)C[C@H](CC=O)[C@H](O[C@@H]2O[C@H](C)[C@@H](O[C@H]3C[C@@](C)(O)[C@@H](OC(=O)CC)[C@H](C)O3)[C@H](N(C)C)[C@H]2O)[C@H]1OC | 0.39 (≈ 0.362 µM) | 1.56 (≈ 1.45 µM) | 25 (≈ 23.2 µM) | 0.78 (≈ 0.724 µM) | 0.78 (≈ 0.724 µM) | 25 (≈ 23.2 µM) | 12.5 (≈ 11.6 µM) | 3.13 (≈ 2.91 µM) | 0.39 (≈ 0.362 µM) | 1.56 (≈ 1.45 µM) | 0.39 (≈ 0.362 µM) | 12.5 (≈ 11.6 µM) | 0.78 (≈ 0.724 µM) | 25 (≈ 23.2 µM) | 100 (≈ 92.8 µM)
5 | CCC(=O)O[C@@H]1CC(=O)O[C@H](C)C[C@H](O)[C@H](N(C)Cc2ccccc2)/C=C/[C@H](OC(C)=O)[C@H](C)C[C@H](CC=O)[C@H](O[C@@H]2O[C@H](C)[C@@H](O[C@H]3C[C@@](C)(O)[C@@H](OC(=O)CC)[C@H](C)O3)[C@H](N(C)C)[C@H]2O)[C@H]1OC | 0.1 (≈ 0.101 µM) | 0.39 (≈ 0.393 µM) | > 100 | 0.2 (≈ 0.201 µM) | 0.39 (≈ 0.393 µM) | > 100 | 3.13 (≈ 3.15 µM) | 0.39 (≈ 0.393 µM) | 0.1 (≈ 0.101 µM) | 0.39 (≈ 0.393 µM) | 0.1 (≈ 0.101 µM) | 100 (≈ 101 µM) | 0.39 (≈ 0.393 µM) | 25 (≈ 25.2 µM) | > 100
